How the values were obtained:
[1] = species on record: Oryctolagus cuniculus; assay: Calcium channel blocking activity in rabbit; format: functional
Method in brief: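 Thoracic aorta strips from male New Zealand rabbits (1.8–2.4 kg) in Krebs PSS at 37 °C, gassed 95% O2/5% CO2, pH 7.35. Contracted with high-K+ (100 mM KCl, NaCl reduced equimolar) Krebs. At plateau tension, increasing concentrations added cumulatively. Relaxation normalized to initial tension. IC50 by logit transformation of concentration-response curves.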

[2] = system: Rattus norvegicus; assay: Percent decrease in blood pressure in hypertensive rat at 60 mg/kg po; format: functional
Method in brief: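 Spontaneously hypertensive rats dosed orally. Read-out was percent fall in blood pressure.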

[3] = system: Rattus norvegicus; assay: Percent decrease in blood pressure in hypertensive rat at 16 mg/kg po; format: functional
Method in brief: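 Spontaneously hypertensive rats dosed orally. Blood pressure read-out expressed as percent decrease. Test agents were given […] po.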

[4] = target: Voltage-dependent L-type calcium channel subunit alpha-1C (Canis lupus familiaris); assay: Reduction in amplitude of calcium-dependent slow-response action potential by blocking voltage sensitive calcium channel

CO/C(O)=C1\C(C)=Nc2ccccc2SC1c1ccccc1 (stereo unspecified)
IC50 [1]: 1.7 µM

COc1ccc([C@@H]2Sc3ccccc3N(CCN(C)C)C(=O)[C@@H]2OC(C)=O)cc1 [DILTIAZEM]
Decrease [2]: 10% | IC50 [1]: 1 µM

CO/C(O)=C1\C(C)=Nc2ccccc2SC1c1ccccc1C(F)(F)F (stereo unspecified)
IC50 [1]: 12 µM

CO/C(O)=C1\C(C)=Nc2ccccc2SC1c1ccccc1[N+](=O)[O-] (stereo unspecified)
IC50 [1]: 0.3 µM

COC(=O)C1=C(C)NC(C)=C(C(=O)OC)C1c1ccccc1[N+](=O)[O-] [NIFEDIPINE]
Decrease [3]: 25% | IC50 [1]: 0.001 µM

CO/C(O)=C1\C(C)=Nc2ccccc2SC1c1ccc(OC)cc1 (stereo unspecified)
IC50 [1]: 22 µM

CO/C(O)=C1\C(C)=Nc2ccccc2SC1c1ccc([N+](=O)[O-])cc1 (stereo unspecified)
IC50 [1]: 3 µM

CCO/C(O)=C1\C(C)=Nc2ccccc2SC1c1cccc([N+](=O)[O-])c1 (stereo unspecified)
IC50 [1]: 0.4 µM

COC(=O)C1=C(C)N(CCN(C)C)c2ccccc2SC1c1cccc([N+](=O)[O-])c1 (stereo unspecified)
IC50 [1]: 1.1 µM

CO/C(O)=C1\C(C)=Nc2ccccc2SC1c1cccc([N+](=O)[O-])c1 (stereo unspecified)
IC50 [4]: 0.14 µM | IC50 [1]: 1.2 µM

CC1=Nc2ccccc2SC(c2cccc([N+](=O)[O-])c2)/C1=C(\O)OC(C)C (stereo unspecified)
IC50 [1]: 0.5 µM

CO/C(O)=C1\C(C)=Nc2ccccc2S(=O)(=O)C1c1ccccc1 (stereo unspecified)
IC50 [1]: 10 µM

CCO/C(O)=C1\C(C)=Nc2ccccc2NC1c1cccc([N+](=O)[O-])c1 (stereo unspecified)
IC50 [1]: 1.6 µM

From ChEMBL document CHEMBL1123712, “Synthesis and biological activity of novel calcium channel blockers: 2,5-dihydro-4-methyl-2-phenyl-1,5-benzothiazepine-3-carboxylic acid esters and 2,5-dihydro-4-methyl-2-phenyl-1,5-benzodiazepine-3-carboxylic acid esters” (J Med Chem, 1987)
